# Measured values pooled from the literature.
# Compare with care: the assays were run in different laboratories.
# Target: Procathepsin L (CTSL, Homo sapiens, UniProt P07711)
# Read-out: enzyme activity
# Mode: inhibitor
SMILES,assay,measurement,result
COC(=O)c1c(C)[nH]c(C(=O)COn2nnc3ccc(S(=O)(=O)N(C)C)cc32)c1C,FRET,IC50,> 100000 nM
CC[C@H](NC(=O)OCc1ccccc1)C(=O)N[C@H](C(=O)N[C@@H](CC(C)C)C(=O)N(C)N(C#N)CCC(N)=O)C(C)(C)C,,Ki,22.2 nM
COc1cc(Nc2ncc(F)c(Nc3ccc4c(n3)NC(=O)C(C)(C)O4)n2)cc(OC)c1OC,,IC50,6310 nM
CC(C)C[C@H](NC(=O)[C@H]1O[C@@H]1C(=O)O)C(=O)NCCCCN=C(N)N,,IC50,33 nM
CC[C@H]1NC(=O)[C@@H]2CSC(=N2)[C@@H](Cc2ccccc2)N(C)C(=O)[C@@H]2CCCN2C(=O)[C@H](C(C)C)N(C)C(=O)[C@H](Cc2ccccc2)OC(=O)[C@H](C)[C@@H](C)NC(=O)[C@@H]([C@@H](C)O)NC(=O)[C@@H](CC(C)C)N(C)C(=O)[C@@H]2CSC1=N2,,IC50,14000 nM
COc1cccc2[nH]c(C(=O)N[C@@H](CC(C)C)C(=O)N[C@@H](C[C@@H]3CCNC3=O)C(=O)CO)cc12,,IC50,146 nM
O=C(Cn1nnc2ccccc21)Nc1ccccc1N1CCc2sccc2C1,FRET,IC50,9960 nM
CC(C)(C)OC(=O)Nc1cccn([C@@H](CC2CC2)C(=O)N[C@@H](C[C@@H]2CCNC2=O)C(=O)C(=O)NCc2ccccc2)c1=O,,IC50,291 nM
CN(C(=O)[C@H](Cc1ccccc1)NC(=O)[C@@H](NC(=O)OCc1ccccc1)C(C)(C)C)N(C#N)CCC(N)=O,,Ki,52.9 nM
